What was measured:
[1] = target: T1, ATP-dependent translocase ABCB1 (Homo sapiens, UniProt P08183); test: Inhibition of P-gp ATPase activity in […] DC-3F/ADX cells assessed as increase in basal activity measured by NADH level at 5 uM by spectrophotometric method; format: cell-based; design: scale not given: the % may be the effect or the level left; details: Chinese hamster
Method in brief: (§1)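 P-gp basal MgATP hydrolysis in vesicle suspension, monitored continuously by spectrophotometry. ADP formation is coupled through phosphoenolpyruvate→pyruvate→lactate with NADH→NAD+ conversion, read as NADH absorbance at 340 nm in a 96-well plate. Compound stocks of 0.5, 5 and 50 µM give final well concentrations of 0.05, 0.5 and 5 µM. Run in triplicate.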

[2] = target: T1, ATP-dependent translocase ABCB1; test: Inhibition of P-gp ATPase activity in […] DC-3F/ADX cells assessed as increase in basal activity measured by NADH level at 0.5 uM by spectrophotometric method; format: cell-based; design: scale not given: the % may be the effect or the level left; details: Chinese hamster; method in brief: as §1
[3] = target: T1, ATP-dependent translocase ABCB1; test: Inhibition of P-gp ATPase activity in […] DC-3F/ADX cells assessed as increase in basal activity measured by NADH level at 0.05 uM by spectrophotometric method; format: cell-based; design: scale not given: the % may be the effect or the level left; details: Chinese hamster; method in brief: as §1
[4] = Lipophilicity, log P of the compound; format: physicochemical; details: octanol/water

T1 sequence (P08183 whole entry): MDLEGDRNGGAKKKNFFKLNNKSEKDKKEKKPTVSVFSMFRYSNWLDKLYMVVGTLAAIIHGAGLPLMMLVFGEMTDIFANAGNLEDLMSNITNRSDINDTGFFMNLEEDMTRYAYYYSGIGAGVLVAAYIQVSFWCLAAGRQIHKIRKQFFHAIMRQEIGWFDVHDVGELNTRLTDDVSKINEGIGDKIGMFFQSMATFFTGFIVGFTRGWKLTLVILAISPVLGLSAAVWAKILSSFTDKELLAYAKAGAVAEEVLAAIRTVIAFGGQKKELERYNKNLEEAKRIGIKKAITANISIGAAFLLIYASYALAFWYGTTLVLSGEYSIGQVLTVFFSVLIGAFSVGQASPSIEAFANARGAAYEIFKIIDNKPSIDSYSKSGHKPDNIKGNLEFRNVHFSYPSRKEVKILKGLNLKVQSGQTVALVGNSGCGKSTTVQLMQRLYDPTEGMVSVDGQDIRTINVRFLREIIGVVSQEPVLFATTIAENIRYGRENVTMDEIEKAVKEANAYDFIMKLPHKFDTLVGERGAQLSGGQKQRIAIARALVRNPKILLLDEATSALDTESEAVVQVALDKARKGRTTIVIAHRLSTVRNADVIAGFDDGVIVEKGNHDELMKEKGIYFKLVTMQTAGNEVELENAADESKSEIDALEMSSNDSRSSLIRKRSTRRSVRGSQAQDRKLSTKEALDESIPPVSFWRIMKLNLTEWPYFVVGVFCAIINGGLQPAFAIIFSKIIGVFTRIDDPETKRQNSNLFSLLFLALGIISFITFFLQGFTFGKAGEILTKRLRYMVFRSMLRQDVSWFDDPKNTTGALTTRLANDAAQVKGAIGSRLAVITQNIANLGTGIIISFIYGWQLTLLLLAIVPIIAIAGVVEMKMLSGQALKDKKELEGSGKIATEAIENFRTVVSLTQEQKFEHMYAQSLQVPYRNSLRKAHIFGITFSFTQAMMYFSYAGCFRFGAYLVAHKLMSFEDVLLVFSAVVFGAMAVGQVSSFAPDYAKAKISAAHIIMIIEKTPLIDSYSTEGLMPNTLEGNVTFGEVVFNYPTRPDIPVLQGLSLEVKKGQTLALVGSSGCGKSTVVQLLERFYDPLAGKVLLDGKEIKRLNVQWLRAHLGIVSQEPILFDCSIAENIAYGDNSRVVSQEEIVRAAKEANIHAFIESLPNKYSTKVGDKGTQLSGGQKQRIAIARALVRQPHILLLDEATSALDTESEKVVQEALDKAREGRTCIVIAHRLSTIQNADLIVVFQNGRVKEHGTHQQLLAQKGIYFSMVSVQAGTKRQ

CCN(CC)CC(O)Cn1c2ccccc2c(=O)c2ccccc21 (configuration not stated)
Activity [1]: 36% | Activity [2]: 32% | Activity [3]: 29% | logP [4]: 1.98

O=c1c2ccccc2n(CC(O)CN2CCC(N3CCCCC3)CC2)c2ccccc12 (configuration not stated)
Activity [1]: 31% | Activity [2]: 32% | Activity [3]: 25% | logP [4]: 2.56

CC(=O)[C@H]1CC[C@H]2[C@@H]3CCC4=CC(=O)CC[C@]4(C)[C@H]3CC[C@]12C [PROGESTERONE]
Activity [1]: 34% | Activity [2]: 30%

O=c1c2ccccc2n(CC(O)CN2CCOCC2)c2ccccc12 (configuration not stated)
Activity [1]: 30% | Activity [2]: 27% | Activity [3]: 24% | logP [4]: 1.08

COc1ccc(CCN(C)CCCC(C#N)(c2ccc(OC)c(OC)c2)C(C)C)cc1OC (configuration not stated) [VERAPAMIL]
Activity [1]: 33% | Activity [2]: 30%

O=c1c2ccccc2n(CC(O)CN2CCCCC2)c2ccccc12 (configuration not stated)
Activity [1]: 44% | Activity [2]: 40% | Activity [3]: 33% | logP [4]: 2.14

CC(C)N(CC(O)Cn1c2ccccc2c(=O)c2ccccc21)C(C)C (configuration not stated)
Activity [1]: 28% | Activity [2]: 21% | Activity [3]: 18% | logP [4]: 2.58

CCCNCC(O)COc1ccccc1C(=O)CCc1ccccc1 (configuration not stated) [PROPAFENONE]
Activity [1]: 40% | Activity [2]: 31%

CC[C@]1(O)C[C@@H]2CN(CCc3c([nH]c4ccccc34)[C@@](C(=O)OC)(c3cc4c(cc3OC)N(C)[C@H]3[C@@](O)(C(=O)OC)[C@H](OC(C)=O)[C@]5(CC)C=CCN6CC[C@]43[C@@H]65)C2)C1 [VINBLASTINE]
Activity [1]: 35% | Activity [2]: 31%

O=c1c2ccccc2n(CC(O)CN2CCCC2)c2ccccc12 (configuration not stated)
Activity [1]: 38% | Activity [2]: 34% | Activity [3]: 31% | logP [4]: 1.73

Reference: ChEMBL document CHEMBL1152787, “Search for MDR modulators: design, syntheses and evaluations of N-substituted acridones for interactions with p-glycoprotein and Mg2+” (Bioorg Med Chem, 2009)
